# Read-outs that look alike come from different tables or passages of the source.
# Assays:
# MOR [1] = molecular target: T1, MOR (Mus musculus, UniProt P42866); assay: Radioligand competition binding assay, MOR; conditions: for Selectivity δ/μ: ratio of Ki values DOR/MOR
# DOR [2] = molecular target: T2, DOR (Mus musculus, UniProt P32300); assay: Radioligand competition binding assay, DOR
# [3] = Solubility observed during testing; format: physicochemical; conditions: during binding/functional testing
# MOR [4] = molecular target: T1, MOR; assay: MOR [35S]-GTPγS functional assay; format: biochemical
# mice = assay: Warm-water tail immersion assay; format: in vivo, mouse; conditions: 10 mg/kg s.c. in the presence of morphine (10 mg/kg)
# Summary of the method: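 Male Swiss-Webster mice (23–35 g, 7–8 weeks), n = 5 per group. Single test-compound dose of 10 mg/kg given subcutaneously at time 0. Tail-flick latency measured in water at 56 ± 0.1 °C. Saline served as negative control and morphine as positive control. Response expressed as % maximum possible effect, reported as mean ± SD.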
# KOR [5] = molecular target: T3, KOR (Mus musculus, UniProt P33534); assay: KOR [35S]GTPγS functional assay; format: biochemical
# T3 sequence (P33534 whole entry): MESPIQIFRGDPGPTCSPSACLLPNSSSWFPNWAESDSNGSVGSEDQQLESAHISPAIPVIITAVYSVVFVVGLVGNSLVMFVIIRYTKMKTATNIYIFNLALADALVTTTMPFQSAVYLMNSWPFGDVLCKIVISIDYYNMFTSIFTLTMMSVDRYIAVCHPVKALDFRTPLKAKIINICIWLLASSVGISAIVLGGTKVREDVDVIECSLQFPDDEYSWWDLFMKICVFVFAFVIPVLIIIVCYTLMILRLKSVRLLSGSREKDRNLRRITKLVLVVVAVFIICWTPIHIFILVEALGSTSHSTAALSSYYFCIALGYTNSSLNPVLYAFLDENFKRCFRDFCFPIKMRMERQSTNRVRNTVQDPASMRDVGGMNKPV
# DOR [6] = molecular target: T2, DOR; assay: DOR [35S]GTPγS functional assay; format: biochemical
# MOR [7] = molecular target: T1, MOR; assay: Calcium flux assay in Gqi5-transfected MOR-CHO cells; format: cell-based; conditions: 0.3 nM to 3 μM
# Summary of the method: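 Gqi5 cDNA lipofected into MOR-CHO cells, 4 h at 37 °C/5% CO2, then trypsinized, plated at […] and grown to confluence. At 48 h post-transfection, cells loaded 45 min with fluo-4 AM plus probenecid in HBSS–HEPES–Ca–Mg buffer. Test compound (0.3 nM–3 μM) given for agonist activity; Ca2+ read as RFU peak. Triplicate doses; ≥4 repeats.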
# [8] = Metabolic stability in human liver microsomes; format: in vitro ADME
# [9] = Metabolic stability in rat liver microsomes; format: in vitro ADME
# morphine-pelleted mice [10] = assay: Opioid withdrawal study in chronic morphine-pelleted mice; format: in vivo, mouse; conditions: vs 1 mg/kg naloxone
# hERG potassium channel = hERG potassium channel (Homo sapiens, UniProt Q12809); assay: hERG automated patch-clamp assay in CHO-K1 cells; conditions: ratio of hERG IC50 values vs NAN
# Chain of hERG potassium channel (Q12809 whole entry): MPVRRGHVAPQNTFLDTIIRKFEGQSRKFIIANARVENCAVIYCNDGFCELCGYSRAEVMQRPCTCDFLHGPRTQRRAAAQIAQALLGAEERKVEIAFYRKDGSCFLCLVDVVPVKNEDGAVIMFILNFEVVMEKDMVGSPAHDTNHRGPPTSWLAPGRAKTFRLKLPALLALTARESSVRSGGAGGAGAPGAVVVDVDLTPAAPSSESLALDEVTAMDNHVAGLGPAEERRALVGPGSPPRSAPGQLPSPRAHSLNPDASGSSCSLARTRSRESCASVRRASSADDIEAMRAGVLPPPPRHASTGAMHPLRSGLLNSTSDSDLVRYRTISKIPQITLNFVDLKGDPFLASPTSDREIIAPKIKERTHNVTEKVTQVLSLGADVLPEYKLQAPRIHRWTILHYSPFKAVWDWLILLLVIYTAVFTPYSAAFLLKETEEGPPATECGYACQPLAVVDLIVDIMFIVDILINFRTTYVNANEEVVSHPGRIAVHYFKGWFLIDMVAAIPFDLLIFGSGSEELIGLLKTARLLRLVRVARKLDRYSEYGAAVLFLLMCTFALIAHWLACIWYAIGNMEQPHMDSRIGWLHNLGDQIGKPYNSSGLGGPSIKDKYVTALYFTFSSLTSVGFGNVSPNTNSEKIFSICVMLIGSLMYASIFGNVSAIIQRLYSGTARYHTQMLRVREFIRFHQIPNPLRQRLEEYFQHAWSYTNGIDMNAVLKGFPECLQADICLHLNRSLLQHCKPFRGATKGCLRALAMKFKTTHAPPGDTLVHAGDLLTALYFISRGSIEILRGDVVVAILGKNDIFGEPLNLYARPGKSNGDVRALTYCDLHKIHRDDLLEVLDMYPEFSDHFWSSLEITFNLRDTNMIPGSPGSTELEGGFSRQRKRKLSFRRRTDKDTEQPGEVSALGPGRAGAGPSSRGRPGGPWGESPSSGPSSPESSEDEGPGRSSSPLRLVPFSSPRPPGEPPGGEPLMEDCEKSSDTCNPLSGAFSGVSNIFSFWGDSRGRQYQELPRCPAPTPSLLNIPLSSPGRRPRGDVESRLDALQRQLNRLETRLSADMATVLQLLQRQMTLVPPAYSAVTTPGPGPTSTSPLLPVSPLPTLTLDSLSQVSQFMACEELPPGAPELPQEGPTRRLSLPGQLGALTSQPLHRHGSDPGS
# KOR [11] = molecular target: T3, KOR; conditions: [35S]GTPγS; cited from earlier work
# DOR [12] = molecular target: T2, DOR; conditions: [35S]GTPγS; cited from earlier work
# morphine-pelleted mice [13] = conditions: 50 mg/kg; cited from earlier work
# T2 sequence (P32300 whole entry): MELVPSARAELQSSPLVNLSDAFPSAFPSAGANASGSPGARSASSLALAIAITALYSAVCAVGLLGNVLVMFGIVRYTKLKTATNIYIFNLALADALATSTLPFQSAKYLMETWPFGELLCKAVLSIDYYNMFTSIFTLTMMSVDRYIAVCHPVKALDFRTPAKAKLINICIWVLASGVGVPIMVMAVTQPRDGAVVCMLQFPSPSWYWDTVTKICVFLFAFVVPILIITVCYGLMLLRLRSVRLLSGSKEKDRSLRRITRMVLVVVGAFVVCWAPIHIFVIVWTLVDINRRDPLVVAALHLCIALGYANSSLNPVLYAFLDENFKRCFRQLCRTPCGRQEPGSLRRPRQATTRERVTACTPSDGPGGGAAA
# T1 sequence (P42866 whole entry): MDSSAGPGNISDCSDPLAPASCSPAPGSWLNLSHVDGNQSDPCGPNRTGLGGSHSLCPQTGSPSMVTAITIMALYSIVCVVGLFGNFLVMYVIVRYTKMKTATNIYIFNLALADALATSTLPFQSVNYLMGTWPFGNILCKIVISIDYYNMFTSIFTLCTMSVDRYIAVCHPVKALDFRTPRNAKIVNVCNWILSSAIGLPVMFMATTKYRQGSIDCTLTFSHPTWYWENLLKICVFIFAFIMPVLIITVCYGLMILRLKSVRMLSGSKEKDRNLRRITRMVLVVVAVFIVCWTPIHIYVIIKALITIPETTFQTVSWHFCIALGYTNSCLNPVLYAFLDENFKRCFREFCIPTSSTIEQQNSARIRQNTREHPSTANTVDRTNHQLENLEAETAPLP
structure (smiles),measurement,setting,value
"CC(=O)c1c[nH]c2c(C(=O)N[C@@H]3CC[C@@]4(O)[C@H]5Cc6ccc(O)c7c6[C@@]4(CCN5CC4CC4)[C@H]3O7)cccc12 [Compound 11, 17-Cyclopropylmethyl-3,14β-dihydroxy-4,5α-epoxy-6β-(3-acetyl-indole-7-carboxamido)morphinan]",Selectivity δ/μ,MOR [1],< 1.6
same,Selectivity κ/μ,MOR [1]; ratio of Ki values KOR/MOR,<0.3
same,Ki,DOR [2],81.1 ± 9.98 nM
same,Solubility observed in the in vitro assay,[3],poor solubility
"O=C(N[C@@H]1CC[C@@]2(O)[C@H]3Cc4ccc(O)c5c4[C@@]2(CCN3CC2CC2)[C@H]1O5)c1cccc2c(C3CCCC3)c[nH]c12 [Compound 15, 17-Cyclopropylmethyl-3,14β-dihydroxy-4,5α-epoxy-6β-(3-cyclo-pentyl-indole-7-carboxamido)morphinan]",Ki,DOR [2],9.88 ± 1.13 nM
same,EC50,MOR [4],2.28 ± 0.59 nM
"O=C(N[C@H]1CC[C@@]2(O)[C@H]3Cc4ccc(O)c5c4[C@@]2(CCN3CC2CC2)[C@H]1O5)c1cccc2cc(Br)[nH]c12 [Compound 18, 17-Cyclopropylmethyl-3,14β-dihydroxy-4,5α-epoxy-6α-(2-bromo-indole-7-carboxamido)morphinan]",Ki,DOR [2],6.73 ± 1 nM
same,EC50,MOR [4],2.36 ± 0.7 nM
same,Blockage of the morphine-mediated antinociception,mice,different degrees of inhibition of morphine’s antinociceptive effect
"Cc1cc2cccc(C(=O)N[C@H]3CC[C@@]4(O)[C@H]5Cc6ccc(O)c7c6[C@@]4(CCN5CC4CC4)[C@H]3O7)c2[nH]1.Cl [Compound 21, 17-Cyclopropylmethyl-3,14β-dihydroxy-4,5α-epoxy-6α-(2-methyl-indole-7-carboxamido)morphinan]",Selectivity δ/μ,MOR [1],27.3
same,Ki,DOR [2],16 ± 1.09 nM
same,EC50,"KOR [5]; KOR EC50 (nM), mean ± SEM",6.65 ± 0.78 nM
same,"KOR Emax(% max of U50,488H)","KOR [5]; relative to KOR full agonist U50,488H",48.28 ± 1.45%
same,EC50,"DOR [6]; DOR EC50 (nM), mean ± SEM",4.99 ± 0.21 nM
same,DOR Emax(% max of SNC80),DOR [6]; relative to DOR full agonist SNC80,76.82 ± 4.82%
same,Agonist activity to increase the intracellular calcium concentration,MOR [7],no obvious agonist activity
same,Blockage of the morphine-mediated antinociception,mice,different degrees of inhibition of morphine’s antinociceptive effect
same,CLint scaled,[8],< 38.5 mL/min/kg
same,CLint scaled,[9],< 38.5 mL/min/kg
same,Jumps,morphine-pelleted mice [10]; 40 mg/kg,not significantly different from those at 1 mg/kg naloxone
same,Paw tremors,morphine-pelleted mice [10]; all doses up to 80 mg/kg,significantly fewer paw tremors
same,Wet-dog shakes,morphine-pelleted mice [10]; all the doses tested,did not precipitate more wet-dog shakes
same,Improvement of hERG profile in comparison to NAN (fold),hERG potassium channel,seven-fold
"O=C(N[C@H]1CC[C@@]2(O)[C@H]3Cc4ccc(O)c5c4[C@@]2(CCN3CC2CC2)[C@H]1O5)c1cccc2cc[nH]c12 [NAN, 17-cyclopropylmethyl-3,14β-dihydroxy-4,5α-epoxy-6α-(indole-7-carboxamido)morphinan]","KOR Emax(% max of U50,488H)",KOR [11],73.90 ± 3.69%
same,DOR Emax(% max of SNC80),DOR [12],26.67 ± 1.17%
same,Paw tremors,morphine-pelleted mice [13],seemingly more paw tremors
same,Wet-dog shakes and jumps,morphine-pelleted mice [13],did not induce significant wet-dog shakes and jumps
